Experimental data as given in ChEMBL document CHEMBL2384995, “Discovery of highly potent triazole antifungal derivatives by heterocycle-benzene bioisosteric replacement” (Eur J Med Chem, 2013).
In brackets after ≈: the same amount, converted by molar mass.

Experiments:
[1] = test system: Candida albicans; assay: Antifungal activity against Candida albicans after 24 hrs by NCCLS method; assay type: functional
Procedure, shortened: (§1)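 Broth microdilution in 96-well plates following NCCLS recommendations, using ATCC strains or clinical isolates. Compounds were dissolved in DMSO and serially diluted in growth medium. Yeast plates were incubated at 35 °C and read at 24 h. MIC80 is the lowest concentration giving turbidity of […] inhibition relative to the drug-free growth control.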

[2] = test system: Cryptococcus neoformans; assay: Antifungal activity against Cryptococcus neoformans after 72 hrs by NCCLS method; assay type: functional
Procedure, shortened: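 NCCLS serial-dilution MIC assay in 96-well plates against an ATCC or clinical yeast isolate. Test agents were taken up in DMSO and diluted serially in growth medium. Plates were held at 35 °C and growth was scored at 72 h. MIC80 is the lowest concentration reducing turbidity by at least 80% compared with the control culture.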

[3] = test system: Candida tropicalis; assay: Antifungal activity against Candida tropicalis after 24 hrs by NCCLS method; assay type: functional; procedure, shortened: as §1
[4] = test system: Aspergillus fumigatus; assay: Antifungal activity against Aspergillus fumigatus after 7 days by NCCLS method; assay type: functional; conditions: 168 h
Procedure, shortened: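 Microtest-plate serial dilution per NCCLS, with the strain taken from ATCC or a clinical source. Compounds were prepared in DMSO and serially diluted in growth medium. Growth was read after 7 days. The endpoint is the lowest concentration producing ≥80% turbidity inhibition versus the untreated growth control.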

[5] = test system: Trichophyton rubrum; assay: Antifungal activity against Trichophyton rubrum by NCCLS method; assay type: functional
Procedure, shortened: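 Dermatophyte MIC by NCCLS broth serial dilution in 96-well plates, using an ATCC or clinical isolate. DMSO solutions were serially diluted in growth medium and incubated at 28 °C.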

[6] = Half life in Sprague-Dawley rat at 15 mg/kg, po by LC/MS/MS analysis; assay type: ADME, organism-based; set-up: dose 15 mg/kg, route oral; conditions: in vivo
Procedure, shortened: (§2)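 Single oral dose of 15 mg/kg in Sprague-Dawley rats. Blood was drawn from the orbital venous plexus at several time points and plasma drug levels were quantified by LC/MS/MS, from which the pharmacokinetic parameters were obtained.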

[7] = Tmax in Sprague-Dawley rat at 15 mg/kg, po by LC/MS/MS analysis; assay type: ADME, organism-based; set-up: dose 15 mg/kg, route oral; conditions: in vivo; procedure, shortened: as §2
[8] = Cmax in Sprague-Dawley rat at 15 mg/kg, po by LC/MS/MS analysis; assay type: ADME, organism-based; set-up: dose 15 mg/kg, route oral; conditions: in vivo; procedure, shortened: as §2
[9] = AUC (0 to infinity) in Sprague-Dawley rat at 15 mg/kg, po by LC/MS/MS analysis; assay type: ADME, organism-based; set-up: time infinity, dose 15 mg/kg, route oral; conditions: plasma; procedure, shortened: as §2
[10] = test system: Cryptococcus neoformans; assay: Ratio of fluconazole MIC80 to compound MIC80 for Cryptococcus neoformans; assay type: functional
[11] = test system: Trichophyton rubrum; assay: Ratio of fluconazole MIC80 to compound MIC80 for Trichophyton rubrum; assay type: functional
[12] = Candida albicans, 24 h, read-out: MIC80
[13] = Cryptococcus neoformans, 72 h, read-out: MIC80

Q: For CN(Cc1nc2ccccc2[nH]1)CC(O)(Cn1cncn1)c1ccc(F)cc1F (racemic), which MIC80 [1, 12] is on record?
A: 4 µg/mL (≈ 10 µM)

Q: And the MIC80 [2, 13]?
A: 16 µg/mL (≈ 40.2 µM)

Q: And the MIC80 [3]?
A: 0.25 µg/mL (≈ 0.627 µM)

Q: And the MIC80 [4]?
A: > 64 µg/mL

Q: And the MIC80 [5]?
A: > 64 µg/mL

Q: With CN(Cc1ccc(I)cc1)CC(O)(Cn1cncn1)c1ccc(F)cc1F (stereo not drawn) as the molecule, how does the half-life [6] read?
A: 1.38 h

Q: What about the Tmax [7] of the same molecule?
A: 0.9 h

Q: What about the Cmax [8] of the same molecule?
A: 297 ng/mL

Q: What about the AUC(0-inf) [9] of the same molecule?
A: 546 ng·h/mL

Q: Which results are given for CN(Cc1ccccn1)CC(O)(Cn1cncn1)c1ccc(F)cc1F (racemic)?
A: MIC80 [1, 12]: 1 µg/mL (≈ 2.78 µM); MIC80 [2, 13]: 0.25 µg/mL (≈ 0.696 µM); MIC80 [3]: 0.0625 µg/mL (≈ 0.174 µM); Ratio [10]: 8; MIC80 [4]: > 64 µg/mL; MIC80 [5]: 4 µg/mL (≈ 11.1 µM)

Q: Which results are given for OC(Cn1cncn1)(Cn1cncn1)c1ccc(F)cc1F [FLUCONAZOLE]?
A: MIC80 [1, 12]: 0.25 µg/mL (≈ 0.816 µM); MIC80 [2, 13]: 2 µg/mL (≈ 6.53 µM); MIC80 [3]: 4 µg/mL (≈ 13.1 µM); MIC80 [4]: > 64 µg/mL; MIC80 [5]: 1 µg/mL (≈ 3.27 µM)

Q: For CN(Cc1ccco1)CC(O)(Cn1cncn1)c1ccc(F)cc1F (racemic), which MIC80 [1, 12] is on record?
A: 0.0625 µg/mL (≈ 0.179 µM)

Q: What about the MIC80 [2, 13] of the same molecule?
A: 0.0625 µg/mL (≈ 0.179 µM)

Q: What about the MIC80 [3] of the same molecule?
A: 0.016 µg/mL (≈ 0.0459 µM)

Q: What about the Ratio [10] of the same molecule?
A: 32

Q: What about the MIC80 [4] of the same molecule?
A: 64 µg/mL (≈ 184 µM)

Q: What about the MIC80 [5] of the same molecule?
A: 1 µg/mL (≈ 2.87 µM)

Q: Which MIC80 [1, 12] does the source give for OC(CN1CCN(Cc2nc3ccccc3o2)CC1)(Cn1cncn1)c1ccc(F)cc1F (racemic) here?
A: 0.0625 µg/mL (≈ 0.138 µM)

Q: And the Ratio [11]?
A: 4

Q: What about the MIC80 [2, 13] of the same molecule?
A: 0.0625 µg/mL (≈ 0.138 µM)

Q: What about the MIC80 [3] of the same molecule?
A: 0.004 µg/mL (≈ 0.0088 µM)

Q: What about the Ratio [10] of the same molecule?
A: 32

Q: And the MIC80 [4]?
A: 0.25 µg/mL (≈ 0.55 µM)

Q: What about the MIC80 [5] of the same molecule?
A: 0.25 µg/mL (≈ 0.55 µM)

Q: For OC(CN1CCN(Cc2cccs2)CC1)(Cn1cncn1)c1ccc(F)cc1F (racemic), which MIC80 [1, 12] is on record?
A: 0.0625 µg/mL (≈ 0.149 µM)

Q: What about the MIC80 [2, 13] of the same molecule?
A: 0.25 µg/mL (≈ 0.596 µM)

Q: What about the MIC80 [3] of the same molecule?
A: 0.016 µg/mL (≈ 0.0381 µM)

Q: What about the Ratio [10] of the same molecule?
A: 8

Q: What about the MIC80 [4] of the same molecule?
A: 16 µg/mL (≈ 38.1 µM)

Q: What about the MIC80 [5] of the same molecule?
A: 4 µg/mL (≈ 9.54 µM)

Q: Which MIC80 [1, 12] does the source give for CN(Cc1cccs1)CC(O)(Cn1cncn1)c1ccc(F)cc1F (racemic) here?
A: 1 µg/mL (≈ 2.74 µM)

Q: What about the MIC80 [2, 13] of the same molecule?
A: 0.016 µg/mL (≈ 0.0439 µM)

Q: And the MIC80 [3]?
A: 0.125 µg/mL (≈ 0.343 µM)

Q: And the Ratio [10]?
A: 125

Q: And the MIC80 [4]?
A: 16 µg/mL (≈ 43.9 µM)

Q: What about the MIC80 [5] of the same molecule?
A: 1 µg/mL (≈ 2.74 µM)

Q: Which results are given for OC(CN1CCN(Cc2nc3ccccc3s2)CC1)(Cn1cncn1)c1ccc(F)cc1F (stereo in doubt; (-)-8f)?
A: MIC80 [1]: <0.016 µg/mL; MIC80 [2]: <0.016 µg/mL

Q: Which MIC80 [1, 12] does the source give for OC(CN1CCN(Cc2ccccn2)CC1)(Cn1cncn1)c1ccc(F)cc1F (racemic) here?
A: 0.0625 µg/mL (≈ 0.151 µM)

Q: What about the MIC80 [2, 13] of the same molecule?
A: 1 µg/mL (≈ 2.41 µM)

Q: What about the MIC80 [3] of the same molecule?
A: 1 µg/mL (≈ 2.41 µM)

Q: What about the Ratio [10] of the same molecule?
A: 2

Q: And the MIC80 [4]?
A: 16 µg/mL (≈ 38.6 µM)

Q: What about the MIC80 [5] of the same molecule?
A: 1 µg/mL (≈ 2.41 µM)

Q: What does the source list for OC(CN1CCN(Cc2nc3ccccc3[nH]2)CC1)(Cn1cncn1)c1ccc(F)cc1F (racemic)?
A: MIC80 [1, 12]: 4 µg/mL (≈ 8.82 µM); MIC80 [2, 13]: 16 µg/mL (≈ 35.3 µM); MIC80 [3]: 1 µg/mL (≈ 2.21 µM); MIC80 [4]: > 64 µg/mL; MIC80 [5]: 64 µg/mL (≈ 141 µM)

Q: Which results are given for OC(CN1CCN(Cc2nc3ccccc3s2)CC1)(Cn1cncn1)c1ccc(F)cc1F (racemic)?
A: MIC80 [1]: 0.016 µg/mL (≈ 0.034 µM); half-life [6]: 1.27 h; Ratio [11]: 16; MIC80 [2]: 0.016 µg/mL (≈ 0.034 µM); Tmax [7]: 0.8 h; MIC80 [3]: 0.004 µg/mL (≈ 0.0085 µM); Cmax [8]: 508 ng/mL; Ratio [10]: 125; AUC(0-inf) [9]: 1420 ng·h/mL; MIC80 [4]: 64 µg/mL (≈ 136 µM); MIC80 [5]: 0.0625 µg/mL (≈ 0.133 µM)

Q: What does the source list for OC(CN1CCN(Cc2nc3ccccc3s2)CC1)(Cn1cncn1)c1ccc(F)cc1F (single isomer, unassigned; (+))?
A: MIC80 [1]: 0.0625 µg/mL (≈ 0.133 µM); MIC80 [2]: 0.0625 µg/mL (≈ 0.133 µM)

Q: Which MIC80 [1, 12] does the source give for CN(Cc1ccc2ccccc2n1)CC(O)(Cn1cncn1)c1ccc(F)cc1F (racemic) here?
A: 4 µg/mL (≈ 9.77 µM)

Q: And the MIC80 [2, 13]?
A: 0.25 µg/mL (≈ 0.611 µM)

Q: What about the MIC80 [3] of the same molecule?
A: 1 µg/mL (≈ 2.44 µM)

Q: What about the Ratio [10] of the same molecule?
A: 8

Q: What about the MIC80 [4] of the same molecule?
A: > 64 µg/mL

Q: What about the MIC80 [5] of the same molecule?
A: 4 µg/mL (≈ 9.77 µM)

Q: What does the source list for OC(CN1CCN(Cc2ccc3ccccc3n2)CC1)(Cn1cncn1)c1ccc(F)cc1F (racemic)?
A: MIC80 [1, 12]: 1 µg/mL (≈ 2.15 µM); MIC80 [2, 13]: 0.0625 µg/mL (≈ 0.135 µM); MIC80 [3]: 0.016 µg/mL (≈ 0.0344 µM); Ratio [10]: 32; MIC80 [4]: 2 µg/mL (≈ 4.31 µM); MIC80 [5]: 0.25 µg/mL (≈ 0.538 µM)
